Experiment: Pharmacokinetics, first-in-human single ascending dose study
Assay type: in vivo
Conditions: n = 8
Procedure, shortened: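 Healthy men received a single fasted dose of 3–200 mg, with 8 on active drug per cohort. Plasma was sampled pre-dose and at 0.25–36 h. Drug was quantified by validated LC–MS/MS (LLOQ 1.00 ng/mL). Cmax, tmax, t1/2, AUClast and AUC∞ were calculated by noncompartmental analysis using actual elapsed sampling times.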

## CN1CCC23CCCCC2C1Cc1ccc(C(N)=O)cc13 (stereo not drawn) [ALKS 7119, (9α, 13α)‐17‐methylmorphinan‐3‐carboxamide]
3 mg single oral dose
  AUC infinite/dose: 33.34
  AUClast, mean (SD): 85.88 (25.56) hr*ng/ml
  AUClast, range: 57.37 to 129.02 ng·h/mL
  AUC∞, mean (SD): 100.03 (25.04) hr*ng/ml
  AUC∞, range: 73.65 to 140.04 ng·h/mL
  Cmax, mean (SD): 8.33 (2.78) ng/ml
  Cmax, range: 5.87 to 13.20 ng/mL
  Cmax/dose: 2.78
  t1/2, mean (SD): 6.98(1.16) h
  t1/2, range: 5.20 to 8.77 h
  tmax, median: 2.02 h
  tmax, range: 2.00 to 4.15 h
10 mg single oral dose
  AUC infinite/dose: 29.54
  AUClast, mean (SD): 272.60 (35.69) hr*ng/ml
  AUClast, range: 198.45 to 321.20 ng·h/mL
  AUC∞, mean (SD): 295.38 (32.29) hr*ng/ml
  AUC∞, range: 233.76 to 338.34 ng·h/mL
  Cmax, mean (SD): 25.33 (3.91) ng/ml
  Cmax, range: 20.40 to 32.30 ng/mL
  Cmax/dose: 2.53
  t1/2, mean (SD): 8.51 (0.89) h
  t1/2, range: 7.01 to 9.45 h
  tmax, median: 2.00 h
  tmax, range: 1.00 to 2.00 h
25 mg single oral dose
  AUC infinite/dose: 29.25
  AUClast, mean (SD): 703.56 (89.80) hr*ng/ml
  AUClast, range: 608.46 to 864.96 ng·h/mL
  AUC∞, mean (SD): 731.29 (87.27) hr*ng/ml
  AUC∞, range: 640.06 to 883.94 ng·h/mL
  Cmax, mean (SD): 74.51 (16.19) ng/ml
  Cmax, range: 51.00 to 93.00 ng/mL
  Cmax/dose: 2.98
  t1/2, mean (SD): 7.81 (0.83) h
  t1/2, range: 6.78 to 9.41 h
  tmax, median: 1.00 h
  tmax, range: 1.00 to 2.00 h
50 mg single oral dose
  AUC infinite/dose: 30.94
  AUClast, mean (SD): 1473.57 (203.53) hr*ng/ml
  AUClast, range: 1234.86 to 1780.97 ng·h/mL
  AUC∞, mean (SD): 1547.06 (196.89) hr*ng/ml
  AUC∞, range: 1277.55 to 1828.84 ng·h/mL
  Cmax, mean (SD): 140.00 (32.44) ng/ml
  Cmax, range: 103.00 to 190.00 ng/mL
  Cmax/dose: 2.80
  t1/2, mean (SD): 7.81 (0.69) h
  t1/2, range: 6.99 to 8.68 h
  tmax, median: 1.53 h
  tmax, range: 1.00 to 4.00 h
75 mg single oral dose
  AUC infinite/dose: 33.98
  AUClast, mean (SD): 2406.33 (373.64) hr*ng/ml
  AUClast, range: 1732.82 to 2969.47 ng·h/mL
  AUC∞, mean (SD): 2548.51 (468.23) hr*ng/ml
  AUC∞, range: 1772.06 to 3367.86 ng·h/mL
  Cmax, mean (SD): 225.50 (40.59) ng/ml
  Cmax, range: 190.00 to 302.00 ng/mL
  Cmax/dose: 3.01
  t1/2, mean (SD): 8.42 (1.63) h
  t1/2, range: 6.84 to 12.01 h
  tmax, median: 1.50 h
  tmax, range: 0.50 to 4.00 h
100 mg single oral dose
  AUC infinite/dose: 31.36
  AUClast, mean (SD): 3027.23 (600.53) hr*ng/ml
  AUClast, range: 2340.29 to 4326.23 ng·h/mL
  AUC∞, mean (SD): 3136.45 (634.60) hr*ng/ml
  AUC∞, range: 2418.74 to 4525.46 ng·h/mL
  Cmax, mean (SD): 307.63 (75.28) ng/ml
  Cmax, range: 224.00 to 465.00 ng/mL
  Cmax/dose: 3.08
  t1/2, mean (SD): 7.63 (0.93) h
  t1/2, range: 6.36 to 8.84 h
  tmax, median: 1.50 h
  tmax, range: 1.00 to 4.08 h
125 mg single oral dose
  AUC infinite/dose: 33.50
  AUClast, mean (SD): 4059.17 (809.98) hr*ng/ml
